Screening data from PubChem.
rCAG RNA binder: r(CAG) repeat RNA binding; 370,000 tested, 1.3% active; TO-PRO-1 dye displacement fluorescence; inhibition, % at 3 µM;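 active = inhibition above the plate cutoff, the mean of all test compounds on that plate plus 3 SD, cut at about 35% in these data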;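 note: higher means more dye released from RNA so lower well fluorescence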
SIAE inh: blocks human sialic acid acetylesterase. 370,000 tested, 0.69% active. SIAE FP-Rh probe binding, fluorescence polarization. inhibition, % at 9.66 µM. Q9HAT2;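 active = inhibition above a cutoff: mean of compounds within the control limits plus 3 SD of those, cut at about 17% in these data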
Target sequence (Q9HAT2 whole entry, looked up): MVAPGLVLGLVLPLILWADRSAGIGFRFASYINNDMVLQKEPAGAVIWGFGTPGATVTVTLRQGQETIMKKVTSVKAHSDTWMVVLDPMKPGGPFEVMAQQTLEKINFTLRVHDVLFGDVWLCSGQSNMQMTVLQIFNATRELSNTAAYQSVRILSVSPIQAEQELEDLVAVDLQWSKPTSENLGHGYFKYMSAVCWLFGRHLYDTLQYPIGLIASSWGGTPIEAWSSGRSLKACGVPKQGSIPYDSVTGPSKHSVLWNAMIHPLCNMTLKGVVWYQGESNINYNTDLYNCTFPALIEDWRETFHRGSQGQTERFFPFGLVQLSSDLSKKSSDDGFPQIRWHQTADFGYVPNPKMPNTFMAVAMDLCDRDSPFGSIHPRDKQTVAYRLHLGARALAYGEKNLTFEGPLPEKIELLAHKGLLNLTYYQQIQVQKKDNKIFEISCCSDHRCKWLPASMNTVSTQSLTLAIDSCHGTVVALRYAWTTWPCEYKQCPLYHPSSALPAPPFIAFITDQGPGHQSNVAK
TCR CD3 inh: blocks the human TCR-CD3 interaction; inhibition, % at 9.4 µM; TAMRA-labeled TCR probe fluorescence, biochemical; 360,000 tested, 0.37% active; in the data active = inhibition above about 19%;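 note: recombinant mutant TCR 2C K166C tagged with TAMRA read by polarization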
HTRA1 inhibitor: HTRA1 (human) protease inhibition. Q92743. recombinant HTRA1, FP-rhodamine activity-based probe, fluorescence polarization. inhibition, % at 5.96 µM. 340,000 tested, 0.5% active. AID 504803; in the data active = inhibition above about 36%
PRMT1 FP inh: inhibitors of human PRMT1; inhibition, % at 2.79 µM; recombinant PRMT1, activity-based probe fluorescence polarization; 370,000 tested, 1.3% active; Q99873; AID 652257;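 active = inhibition above about 21% made by adding two undisclosed values, limit read from the data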
mABHD4 FP: inhibits mouse alpha/beta hydrolase domain 4; Q8VD66; purified mABHD4, FP-Rh probe fluorescence polarization; inhibition, % at 8.92 µM; 370,000 tested, 0.54% active; AID 720543;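 active = inhibition exceeding the mean over every tested compound plus 3 SD, cut at about 30% in these data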
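Test system: mouse ABHD4 enzyme, wild type. Reagent: FP-Rh fluorescent activity-based probe, added after compound pre-incubation. Timing: pre-incubation 45 min, probe exposure 60 min, at 25 °C. Technique: FP readout, ex 525 nm / em 598 nm. Benchmarks: high control S159A mutant with DMSO, low control median of compound wells.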
Each line names hits and unclear results; the compound was inactive in the other large screens; ! = not active in a repeat. This is a sample that favours compounds with a hit; in the whole collection about 3.5% have one here.

CCN=C1S/C(=C/c2ccc(-c3ccc(Cl)cc3C(=O)O)o2)C(=O)N1CC	rCAG RNA binder 55.4
COc1ccc(C(=O)N[C@@H]2CC[C@@]34CCCN3C(=O)CCC[C@H]4[C@H]2C)cc1	none (no result: rCAG RNA binder, TCR CD3 inh, HTRA1 inhibitor)
CCn1c(=S)[nH]c2scc(-c3cccs3)c2c1=O	PRMT1 FP inh 23
COC(=O)C(NNc1ccc(F)cc1)(NC(=O)c1ccccc1)C(F)(F)F (stereo not drawn)	none
CSCCCNC(=O)c1oc(=O)c2ccccc2c1-c1ccc(C)cc1	none (no result: TCR CD3 inh, HTRA1 inhibitor)
COc1ccccc1NS(=O)(=O)c1cccc(NC(=O)c2ccc3ccccc3n2)c1	none
COc1ccc(C2=NN(c3nc(-c4ccccc4)c(CC(=O)O)s3)C(c3ccco3)C2)cc1 (stereo not drawn)	rCAG RNA binder 46, PRMT1 FP inh 22
O=C(N/N=C\c1ccc(Cl)s1)c1ccc(Cn2cccn2)o1	none
Cc1sc2ncn(CC(=O)NCc3ccco3)c(=O)c2c1-c1ccc(F)cc1	PRMT1 FP inh 23.7
CNc1cccnc1C=NNC(N)=S	PRMT1 FP inh 24
CC(=O)c1cc(-c2ccc(-c3ccccc3)c(F)c2)c(=O)n2c1CCC2	none (no result: TCR CD3 inh, HTRA1 inhibitor)
Cc1ccc(S(=O)(=O)C(C#N)c2nc3ccccc3nc2N2CCCC2)cc1 (stereo not drawn)	PRMT1 FP inh 57.8
O=C(Nc1ccc(Cl)c(C(F)(F)F)c1)[C@@H]1CC=C[C@@H]2CCN(C3CC3)C(=O)[C@@H]21	none
Cc1ccc(-c2c(NC(=O)c3ccccc3)nc3ncccn23)cc1	none (no result: TCR CD3 inh, HTRA1 inhibitor)
COc1ccc(NC(=S)NNC(=S)Nc2cccc(C(F)(F)F)c2)cc1	SIAE inh 31.1
CC(Oc1ccc2c(-c3ccccc3)cc(=O)oc2c1)C(=O)NC(Cc1c[nH]c2ccc(O)cc12)C(=O)O (stereo not drawn)	none
COc1ncnc2sc(-c3ccccc3)cc12	none
Cc1cc(OC(=O)c2c(C)cc(OC(=O)c3c(C)cc(O)cc3O)cc2O)cc(O)c1C(=O)O	rCAG RNA binder 69
COc1ccc(-n2cc(COC(=O)NCCc3ccccc3)nn2)cc1	none (no result: TCR CD3 inh, HTRA1 inhibitor)
CCOC(=O)Oc1ccc2c(=O)c(Oc3cccc(C)c3)coc2c1	HTRA1 inhibitor 51
COc1ccc(C#Cc2ccc3c(c2)[C@H]2[C@H](CCN2S(=O)(=O)c2ccccc2F)[C@H](CO)N3C)cc1	none (no result: TCR CD3 inh, HTRA1 inhibitor)
CCCCCCCCCCCC1=C(O)C(=O)C=C(O)C1=O	HTRA1 inhibitor 43.0 (no result: rCAG RNA binder, SIAE inh, TCR CD3 inh, PRMT1 FP inh, mABHD4 FP)
CCCCc1ccc(-n2c(Cc3cccs3)n[nH]c2=S)cc1	PRMT1 FP inh 21.4
Cc1nc2c(=O)[nH]c(=S)[nH]c2[nH]c1=O	PRMT1 FP inh 24.2
O=C(C1CCC1)n1ccc2ccc(-c3ccc4ccn(Cc5ccccc5)c4c3)cc21	none (no result: TCR CD3 inh, HTRA1 inhibitor)
O=C1C(SCCO)=C(SCCO)C(=O)c2ccccc21	PRMT1 FP inh 97.7
CC(C)(C)NC(=O)C[C@H]1C[C@H](C(=O)N2CCCCC2)[C@@]2(CCc3ccccc3)c3[nH]c4cc(-c5ccco5)ccc4c3CCN2C1=O	PRMT1 FP inh 24
Cc1occc1-c1nnc(SCC(=O)Nc2ccncc2)n1-c1ccccc1	none (no result: TCR CD3 inh, HTRA1 inhibitor)
CC(C)(C)c1csc(NNC(=O)c2ccc(Br)cc2)n1	PRMT1 FP inh 23
CC(C)(C)NC(=O)C(c1cccc2ccccc12)n1c(=O)c(-c2ccco2)nc2ccccc21 (stereo not drawn)	rCAG RNA binder 44, PRMT1 FP inh 22 (no result: HTRA1 inhibitor)
COc1ccccc1NS(=O)(=O)c1cc(NC(=O)c2cccs2)ccc1N1CCCC1	PRMT1 FP inh 23
CC(C)N1CCCCC(NC(=O)c2ccc(-c3ccccc3)cc2)C1=O (stereo not drawn)	none (no result: TCR CD3 inh, HTRA1 inhibitor)
Cc1cc(C)c(-c2csc(NC(=O)C3=COCCO3)n2)c(C)c1	none
Cc1nc2sc(C(=O)NCc3nccs3)c(N)c2c(C)c1Cl	none (no result: TCR CD3 inh, HTRA1 inhibitor)
CCOC(=O)c1c(S(=O)(=O)N2CCCC2)c(C)n(C)c1C	PRMT1 FP inh 22
COC(=O)[C@@]12CCCCC=C1N(CCc1ccc(Cl)cc1)C(=O)[C@H]2CC(=O)NCc1cccc(C(F)(F)F)c1	none (no result: TCR CD3 inh, HTRA1 inhibitor)
CC1C/C(=C/c2cccs2)C(=O)/C(=C/c2cccs2)C1 (stereo not drawn)	PRMT1 FP inh 22.3
NC1=NC(=O)CC(C(=O)Nc2cccc3ccccc23)S1 (stereo not drawn)	none (no result: rCAG RNA binder, SIAE inh, TCR CD3 inh, PRMT1 FP inh, mABHD4 FP)
Cc1cccc(Cn2cc(COC(=O)NCC(C)C)nn2)c1	none (no result: TCR CD3 inh, HTRA1 inhibitor)
CCCSc1nnc(NC(=O)c2ccco2)s1	none
Cc1ccc(NC(=O)[C@@H]2CCCN2S(=O)(=O)c2cccc3cccnc23)c(C)c1	none (no result: rCAG RNA binder, TCR CD3 inh, HTRA1 inhibitor)
O=C(CC(SCc1ccco1)c1ccc(O)cc1)c1cccs1 (stereo not drawn)	PRMT1 FP inh 21.6
CC(=O)Nc1ccc(NC(=O)CSC2=NCCS2)cc1	none
O=C(Nc1ccc(F)cc1)Nc1ccc(N2CCCC2)c(S(=O)(=O)Nc2ccccc2Cl)c1	rCAG RNA binder 37
COc1ccc(Oc2coc3cc(OC(=O)c4cccs4)ccc3c2=O)cc1	HTRA1 inhibitor 51
Cn1ncc2c(c(SCc3ccc(Cl)cc3Cl)nn2C)c1=O	PRMT1 FP inh 22
COCCCNC(=O)C[C@H]1C[C@@]2(C(=O)OC)C(=C[C@H](C3CCCC3)O[C@@H]2C)N(Cc2ccc(Cl)cc2Cl)C1=O	none (no result: TCR CD3 inh, HTRA1 inhibitor)
CCCCNC(=O)C[C@H]1C[C@@]2(C(=O)OC)C(=C[C@H](C3CCCC3)O[C@@H]2C)N(Cc2ccco2)C1=O	none (no result: TCR CD3 inh, HTRA1 inhibitor)
O=C(O)c1ccc(/C=C/c2ccc3cccc(O)c3n2)cc1	none
CCOc1ccccc1CNC(=O)c1ccc2c(c1)N(CC)CCS2	PRMT1 FP inh 23
CC1=Nc2ccccc2/C1=C/c1sc(=S)n(-c2cccc(C(=O)O)c2)c1O	rCAG RNA binder 72
COc1ccccc1NS(=O)(=O)c1cc(NC(=O)C2CCCC2)ccc1N1CCOCC1	PRMT1 FP inh 23
O=C(Nc1c(-c2ccc(C(F)(F)F)cc2)nc2ncccn12)C1CC1	none (no result: TCR CD3 inh, HTRA1 inhibitor)
O=C(CSc1nc2ccccc2c(=O)[nH]1)Nc1ccc(S(=O)(=O)N2CCCC2)cc1	PRMT1 FP inh 23
CNc1ccccc1/C(O)=C(\C#N)C(=O)NCc1cccs1	none (no result: TCR CD3 inh, HTRA1 inhibitor)
COc1ccc(-c2cc(C(=O)Nc3cc(OC)cc(C(=O)Nc4cccc(C(F)(F)F)c4)c3)[nH]n2)cc1	TCR CD3 inh 68.3!
Cc1ccccc1NC(=O)CC1SCCNC1=O (stereo not drawn)	PRMT1 FP inh 22.0
